We go through seven compounds from ChEMBL document CHEMBL3244241, “Synthesis of cephalotaxine esters and correlation of their structures with antitumor activity” (J Med Chem, 1977).

Series [1] relates to Mus musculus. The series is described as follows: Toxicity in DBA/2 mouse allografted with mouse P388 cells assessed as change in body weight at 20 mg/kg/day, ip for 9 days compound administered through water+acetone vehicle. The series is classed as organism-based. More on the design: route intraperitoneal. Particulars: in vivo, 216 h. The procedure, abridged:
(§1)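 DBA/2 mice bearing P388 lymphocytic leukemia received one intraperitoneal injection per day for 9 days, given in the vehicle named for each test (water/alcohol-based, saline or saline + Tween 80). Toxicity was noted during dosing alongside survival scoring (T/C, treated versus control mean survival time).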

The subject of series [2] is P388. The series is described as follows: Antitumor activity against mouse P388 cells allografted in DBA/2 mouse assessed as host survival at 20 mg/kg/day, ip for 9 days compound administered through water+acetone vehicle relative to control. The series is classed as functional. Particulars: route intraperitoneal. The procedure, abridged:
(§2)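 P388 lymphocytic leukemia in DBA/2 mice. Dosing was one intraperitoneal injection per day for 9 days in the vehicle stated. […] Duplicate tests were run for some doses.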

Series [3] has as its system P388. Put plainly: Antitumor activity against mouse P388 cells allografted in ip dosed DBA/2 mouse administered for 9 days. The series is classed as functional, organism-based. The essentials:
(§3)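 P388 lymphocytic leukemia in DBA/2 mice; one intraperitoneal injection per day for 9 days. […] Injection vehicles were water + alcohol, saline + Tween 80, or aqueous 0.5% citric acid. Some tests were duplicated, and 30-day cures were recorded.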

The test system of series [4] is P388. Put plainly: Antitumor activity against mouse P388 cells allografted in DBA/2 mouse assessed as host survival at 20 mg/kg/day, ip for 9 days compound administered through water+alcohol vehicle relative to control. It counts as functional. The settings on record: route intraperitoneal. The essentials:
as §2

In series [5] the test system is Mus musculus. Put plainly: Toxicity in DBA/2 mouse allografted with mouse P388 cells assessed as change in body weight at 20 mg/kg/day, ip for 9 days compound administered through water+alcohol vehicle. The series is classed as organism-based. Set-up: route intraperitoneal. The settings on record: in vivo, 216 h. The procedure, abridged: as §1
The subject of series [6] is Mus musculus. Put plainly: Toxicity in DBA/2 mouse allografted with mouse P388 cells assessed as change in body weight at 40 mg/kg/day, ip for 9 days compound administered through water+alcohol vehicle. It counts as organism-based. More on the design: route intraperitoneal. The settings on record: in vivo, 216 h. The essentials:
as §1

Series [7] has as its system P388. Put plainly: Antitumor activity against mouse P388 cells allografted in DBA/2 mouse assessed as host survival at 80 mg/kg/day, ip for 9 days compound administered through water+alcohol vehicle relative to control. It counts as functional. Particulars: route intraperitoneal. The essentials:
as §2

The subject of series [8] is P388. Put plainly: Antitumor activity against mouse P388 cells allografted in DBA/2 mouse assessed as host survival at 40 mg/kg/day, ip for 9 days compound administered through water+alcohol vehicle relative to control. It counts as functional. The settings on record: route intraperitoneal. The procedure, abridged: as §2
Series [9] has as its system Mus musculus. The series is described as follows: Toxicity in DBA/2 mouse allografted with mouse P388 cells assessed as change in body weight at 80 mg/kg/day, ip for 9 days compound administered through water+alcohol vehicle. It counts as organism-based. Set-up: route intraperitoneal. Particulars: in vivo, 216 h. The procedure, abridged: as §1
Series [10] concerns P388. Put plainly: Antitumor activity against mouse P388 cells allografted in DBA/2 mouse at 480 mg/kg/day, ip for 9 days. The series is classed as functional, organism-based. The procedure, abridged: as §3
The test system of series [11] is P388. The series is described as follows: Antitumor activity against mouse P388 cells allografted in DBA/2 mouse assessed as host survival at 2 mg/kg/day, ip for 9 days compound administered through saline vehicle relative to control. The series is classed as functional. The settings on record: route intraperitoneal. The essentials: as §2
The test system of series [12] is Mus musculus. Put plainly: Toxicity in DBA/2 mouse allografted with mouse P388 cells assessed as change in body weight at 4 mg/kg/day, ip for 9 days compound administered through saline vehicle. The settings on record: in vivo, 216 h. More on the design: route intraperitoneal. The series is classed as organism-based.
Series [13] has as its system Mus musculus. The series is described as follows: Toxicity in DBA/2 mouse allografted with mouse P388 cells assessed as change in body weight at 2 mg/kg/day, ip for 9 days compound administered through saline vehicle. It counts as organism-based. Set-up: route intraperitoneal. The settings on record: in vivo, 216 h.
The test system of series [14] is Mus musculus. Put plainly: Toxicity in DBA/2 mouse allografted with mouse P388 cells assessed as change in body weight at 5.9 mg/kg/day, ip for 9 days compound administered through water+alcohol vehicle. The settings on record: in vivo, 216 h. It counts as organism-based. Set-up: route intraperitoneal.
The test system of series [15] is P388. Put plainly: Antitumor activity against mouse P388 cells allografted in DBA/2 mouse assessed as host survival at 5.9 mg/kg/day, ip for 9 days compound administered through water+alcohol vehicle relative to control. The series is classed as functional. Particulars: route intraperitoneal. The essentials:
as §2

The test system of series [16] is P388. Put plainly: Antitumor activity against mouse P388 cells allografted in DBA/2 mouse assessed as host survival at 4 mg/kg/day, ip for 9 days compound administered through saline vehicle relative to control. The series is classed as functional. Particulars: route intraperitoneal. The procedure, abridged:
as §2

In series [17] the test system is P388. The series is described as follows: Antitumor activity against mouse P388 cells allografted in DBA/2 mouse assessed as disease cure at 365 mg/kg/day, ip for 9 days compound administered through water+alcohol vehicle measured after 30 days. The series is classed as functional, organism-based. The procedure, abridged:
as §3

For series [18], the system named is L1210. Put plainly: Antitumor activity against mouse L1210 cells allografted in DBA/2 mouse at 25 to 200 mg/kg. The series is classed as functional, organism-based.

Each structure is given as a SMILES string. The source made the active and inactive calls. No cut-off for these calls is given here.

As to `COC(=O)/C(=C/C(=O)O[C@@H]1C(OC)=C[C@]23CCCN2CCc2cc4c(cc2[C@H]13)OCO4)CCC(C)C`, in series [1], the Activity turned out to be 0.9 g. For the same compound, the T/C in series [2] is reported as 131%.

Turning to `COC(=O)/C=C/C=C/C(=O)O[C@@H]1C(OC)=C[C@]23CCCN2CCc2cc4c(cc2[C@H]13)OCO4`, the result in [3] was inactive.

For `C/C=C/C=C/C(=O)O[C@@H]1C(OC)=C[C@]23CCCN2CCc2cc4c(cc2[C@H]13)OCO4`, the T/C in series [4] came out at 130%; in series [7], 150%; in series [8], 125%. Moreover, the Activity in [5] is on record as 0.9 g; in series [6], -1.8 g; in series [9], 0.9 g.

In the case of `C=C(CC(=O)OC)C(=O)O[C@@H]1C(OC)=C[C@]23CCCN2CCc2cc4c(cc2[C@H]13)OCO4` (single isomer, unassigned), the result in series [10] was inactive.

For the compound `CCOC(=O)O[C@@H]1C(OC)=C[C@]23CCCN2CCc2cc4c(cc2[C@H]13)OCO4`, the outcome in series [3] was inactive.

With `COC(=O)C[C@](O)(CCC(C)C)C(=O)O[C@@H]1C(OC)=C[C@]23CCCN2CCc2cc4c(cc2[C@H]13)OCO4` [DEOXYHARRINGTONINE], the values for the T/C in series [11], in series [15] and in series [16] were 126%, 184% and 174%, respectively. Also, the Activity is listed as 0 g in series [12], 0.8 g in [13] and -0.9 g in series [14].

In the case of `C=C(CC(=O)OC)C(=O)O[C@@H]1C(OC)=C[C@]23CCCN2CCc2cc4c(cc2[C@H]13)OCO4`, the outcome in series [17] was Active. Further, the outcome in series [18] was inactive.
